Measurements: ChEMBL document CHEMBL2321652, “Design and synthesis of HIV-1 protease inhibitors for a long-acting injectable drug application” (Bioorg Med Chem Lett, 2013)

How the values were obtained:
[1] = Aqueous solubility of the compound in crystalline polymorphic form; assay type: physicochemical
[2] = Bioavailability in rat at 50 mg/mL formulated with 25 mg/mL of poloxamer 338 and sucrose in water administered intramuscularly measured after 1 month; assay type: ADME, organism-based; conditions: in vivo, im
Summary of the method: (§1)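 Nanosuspension depot given by a single intramuscular injection in rats. Blood is sampled at regular intervals over two months. Absolute bioavailability is assessed after 1 month of sampling as ((AUC_IM × dose_IV)/(AUC_IV × dose_IM)) × 100, relative to intravenous dosing.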

[3] = Bioavailability in rat at 50 mg/mL formulated with Vit-E TPGS, DSPG and sucrose in water administered intramuscularly measured after 1 month; assay type: ADME, organism-based; conditions: in vivo, im; summary of the method: as §1
[4] = Bioavailability in rat at 100 mg/mL formulated with polysorbate 20 and NaCl in water administered intramuscularly measured after 1 month; assay type: ADME, organism-based; conditions: in vivo, im; summary of the method: as §1
[5] = Drug metabolism in human liver microsomes at 1 uM after 15 mins; assay type: ADME, Microsome; conditions: read-out: Drug metabolism
Summary of the method: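 Human liver microsome incubation at 37 °C for 15 min with compound at 1 µM; turnover expressed as percent of compound metabolized.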

[6] = Plasma clearance in rat at 2 mg/kg, iv; assay type: ADME, organism-based; design: dose 2 mg/kg, route intravenous
Summary of the method: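 Single intravenous dose of 2 mg/kg in rats. The formulation is typically 1 mg/mL in PEG400/ethanol/saline (70/20/10). Clearance values are averages from two or three animals. High is >3 L/h/kg (>70% liver blood flow) and low is <1.3 L/h/kg (<30%).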

[7] = tested on: Human immunodeficiency virus 1; assay: Selectivity ratio of EC50 for Human immunodeficiency virus 1 3B clinical isolate harboring L10I/K20R/M36I/G48V/ I62V/A71V/V82A/I93L protease mutant to EC50 for wild type Human immunodeficiency virus 1 3B; assay type: functional
[8] = tested on: Human immunodeficiency virus 1; assay: Selectivity ratio of EC50 for Human immunodeficiency virus 1 3B clinical isolate harboring L10I/I13V/M46I/I50V/L63P/L76V protease mutant to EC50 for wild type Human immunodeficiency virus 1 3B; assay type: functional
[9] = tested on: Human immunodeficiency virus 1; assay: Selectivity ratio of EC50 for Human immunodeficiency virus 1 3B clinical isolate harboring L10I/M46I/I64V/I84V/L90M/I93L protease mutant to EC50 for wild type Human immunodeficiency virus 1 3B; assay type: functional
[10] = tested on: Human immunodeficiency virus 1; assay: Antiviral activity against Human immunodeficiency virus 1 3B clinical isolate harboring L10I/K20R/M36I/G48V/ I62V/A71V/V82A/I93L protease mutant infected in human MT4 cells assessed as inhibition of viral replication; assay type: functional, organism-based
Summary of the method: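 Each assay run in quadruplicate. Values are averages of at least two independent experiments, typically three to four. Cytotoxicity (CC50) was measured in parallel in MT4 cells.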

[11] = tested on: Human immunodeficiency virus 1; assay: Antiviral activity against Human immunodeficiency virus 1 3B clinical isolate harboring L10I/I13V/M46I/I50V/L63P/L76V protease mutant infected in human MT4 cells assessed as inhibition of viral replication; assay type: functional, organism-based
Summary of the method: (§2)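 Inhibition of replication in MT4 cells infected with protease-mutant HIV-1 clinical isolates, reported as EC50. Each assay run in quadruplicate. Values are averages of at least two independent experiments, typically three to four. Cytotoxicity (CC50) was measured in parallel in MT4 cells.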

[12] = tested on: Human immunodeficiency virus 1; assay: Antiviral activity against Human immunodeficiency virus 1 3B clinical isolate harboring L10I/M46I/I64V/I84V/L90M/I93L protease mutant infected in human MT4 cells assessed as inhibition of viral replication; assay type: functional, organism-based; summary of the method: as §2
[13] = Cytotoxicity against human MT4 cells; assay type: cell-based
[14] = tested on: Human immunodeficiency virus 1; assay: Antiviral activity against wild type Human immunodeficiency virus 1 3B infected in human MT4 cells assessed as inhibition of viral replication; assay type: functional, organism-based
Summary of the method: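 EC50 values are averages of at least two independent experiments (typically three to four), each run in quadruplicate. For the serum-shifted line, the same antiviral assay includes 50% human serum, used as a functional measure of plasma protein binding.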

[15] = tested on: Human immunodeficiency virus 1; assay: Antiviral activity against wild type Human immunodeficiency virus 1 3B infected in human MT4 cells assessed as inhibition of viral replication in presence of 50% human serum
[16] = Bioavailability in rat at 50 mg/mL formulated with Vit-E TPGS in water administered intramuscularly measured after 1 month; assay type: ADME, organism-based; conditions: in vivo, im; summary of the method: as §1
[17] = Bioavailability in rat at 50 mg/mL formulated with 12.5 mg/mL of poloxamer 338 and sucrose in water administered intramuscularly measured after 1 month; assay type: ADME, organism-based; conditions: in vivo, im; summary of the method: as §1
[18] = Bioavailability in rat at 100 mg/mL formulated with 25 mg/mL of polysorbate 20 and 9 mg/mL of NaCl in water administered intramuscularly measured after 1 month; assay type: ADME, organism-based; conditions: in vivo, im; summary of the method: as §1

| Structure (SMILES) | solubility [1] | bioavailability at 1 month [2] | bioavailability at 1 month [3] | bioavailability at 1 month [4] | metabolised at 0.25 h, 1 µM [5] | clearance [6] | Ratio EC50 [7] | Ratio EC50 [8] | Ratio EC50 [9] | EC50 [10] | EC50 [11] | EC50 [12] | CC50 [13] | EC50 [14] | EC50 [15] | bioavailability at 1 month [16] | bioavailability at 1 month [17] | bioavailability at 1 month [18] |
| --- | --- | --- | --- | --- | --- | --- | --- | --- | --- | --- | --- | --- | --- | --- | --- | --- | --- | --- |
| COC(=O)N[C@H](C(=O)N[C@@H](Cc1ccc(-c2ccc(N(C)C)nc2)cc1)[C@@H](O)C[C@@H](Cc1ccccc1F)C(=O)N[C@H]1c2cc(F)cc(Cl)c2OC[C@H]1O)C(C)(C)C | < 100 µg/mL | 5% | 12% | 3% | 22% | 13.3 mL/min/kg | <1 | <1 | <1 | 0.8 nM | 0.9 nM | 1.3 nM | > 10000 nM | 1.7 nM | 6 nM | – | – | – |
| COC(=O)N[C@H](C(=O)N[C@@H](Cc1ccc(-c2ccc(OC)nc2)cc1)[C@@H](O)C[C@@H](Cc1ccccc1F)C(=O)N[C@H]1c2cc(F)cc(C)c2OC[C@H]1O)C(C)(C)C | – | – | – | – | 17% | 26.7 mL/min/kg | <1 | 2 | 3 | 1.5 nM | 3.3 nM | 5.4 nM | > 10000 nM | 1.8 nM | 6.8 nM | – | – | – |
| COC(=O)N[C@H](C(=O)N[C@@H](Cc1ccc(-c2ccc(OC)nc2)cc1)[C@@H](O)C[C@@H](Cc1ccccc1F)C(=O)N[C@H]1c2ccsc2CC[C@H]1O)C(C)(C)C | < 100 µg/mL | – | – | – | 91% | 80 mL/min/kg | <1 | <1 | <1 | 0.4 nM | 0.6 nM | 0.9 nM | > 10000 nM | 1.1 nM | 3.7 nM | 100% | > 100% | – |
| COC(=O)N[C@H](C(=O)N[C@@H](Cc1ccccc1)[C@@H](O)CN(Cc1ccc(-c2ccccn2)cc1)NC(=O)[C@@H](NC(=O)OC)C(C)(C)C)C(C)(C)C [ATAZANAVIR] | – | – | – | – | – | – | 9 | <1 | 8 | – | – | 57 nM | > 10000 nM | 6.8 nM | 13 nM | – | – | – |
| COC(=O)N[C@H](C(=O)N[C@@H](Cc1ccc(-c2ccc(OC)nc2)cc1)[C@@H](O)C[C@@H](Cc1ccccc1F)C(=O)N[C@H]1c2cc(F)ccc2OC[C@H]1O)C(C)(C)C | – | – | – | – | 48% | 35 mL/min/kg | – | – | – | – | – | – | > 10000 nM | 1.2 nM | 5.8 nM | – | – | – |
| COC(=O)N[C@H](C(=O)N[C@@H](Cc1ccc(-c2ccc(OC)nc2)cc1)[C@@H](O)C[C@@H](Cc1ccccc1F)C(=O)N[C@H]1[C@H](C)CCC[C@H]1O)C(C)(C)C | < 100 µg/mL | – | – | – | 99% | 90 mL/min/kg | <1 | <1 | <1 | 0.5 nM | 0.3 nM | – | > 10000 nM | 0.8 nM | 2 nM | – | – | > 100% |
| COC(=O)N[C@H](C(=O)N[C@@H](Cc1ccc(-c2ccc(OC)nc2)cc1)[C@@H](O)C[C@@H](Cc1ccccc1F)C(=O)N[C@H]1[C@H](C)CC[C@H]1O)C(C)(C)C | – | – | – | – | 99% | 78.3 mL/min/kg | – | – | – | – | – | – | > 10000 nM | 1.1 nM | 3.3 nM | – | – | – |
| COC(=O)N[C@H](C(=O)N[C@@H](Cc1ccccc1)[C@@H](O)C[C@@H](Cc1ccccc1)C(=O)N[C@H]1c2ccccc2OC[C@H]1O)C(C)(C)C | – | – | – | – | 99% | 66.7 mL/min/kg | <1 | <1 | 2 | 7 nM | 6 nM | 19 nM | > 10000 nM | 10 nM | 19 nM | – | – | – |
| CC(C)CN(C[C@@H](O)[C@H](Cc1ccccc1)NC(=O)O[C@H]1CO[C@H]2OCC[C@H]21)S(=O)(=O)c1ccc(N)cc1 | – | – | – | – | – | – | <1 | 8 | 2 | 2.4 nM | – | 12 nM | > 10000 nM | – | 17 nM | – | – | – |
| COC(=O)N[C@H](C(=O)N[C@@H](Cc1ccc(-c2ccc(OC)nc2)cc1)[C@@H](O)C[C@@H](Cc1ccccc1F)C(=O)N[C@H]1c2cc(F)cc(Cl)c2OC[C@H]1O)C(C)(C)C | – | – | – | – | 8% | 31.7 mL/min/kg | – | – | – | – | – | – | > 10000 nM | 2.6 nM | 8.4 nM | – | – | – |
| COC(=O)N[C@H](C(=O)N[C@@H](Cc1ccc(-c2ccc(N(C)C)nc2)cc1)[C@@H](O)C[C@@H](Cc1ccccc1F)C(=O)N[C@H]1[C@H](C)CCC[C@H]1O)C(C)(C)C | – | – | – | – | 99% | 93.3 mL/min/kg | – | – | – | – | – | – | > 10000 nM | 1.1 nM | 4.9 nM | – | – | – |
